Results on five compounds are retold here after ChEMBL document CHEMBL1129298, “Nonpeptide angiotensin II receptor antagonists: synthesis, biological activities, and structure-activity relationships of imidazole-5-carboxylic acids bearing alkyl, alkenyl, and hydroxyalkyl substituents at the 4-position and their related compounds” (J Med Chem, 1996).

For assay [1], the target named is Angiotensin II receptor (Rattus norvegicus) (UniProt P29089+P25095+P35351). Kind of assay: In vivo inhibitory activity against angiotensin II induced pressor response in anesthetized normotensive rats. The class given is functional, organism-based. In a few lines:
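Male Wistar-Imamichi rats (300–400 g) under inactin (100 mg/kg ip), with femoral arterial and venous cannulae. AII 50 ng/kg iv every 10 min until responses were constant. Compound in DMSO was then given iv and AII re-injected 2 min later.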

Assay [2] deals with Rattus norvegicus. Kind of assay: Inhibitory activity against AII-Induced Pressor response at 0.3 mg/Kg at 6 hour. Format: functional. In a few lines:
(§1)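 Male Wistar-Imamichi rats (300–400 g) cannulated under pentobarbital (50 mg/kg ip), fasted 24 h, tested conscious the next day. AII 50 ng/kg iv was repeated until constant, then compound in 50% aqueous DMF given orally. AII was repeated over 8 h, and mean blood pressure response inhibition (%) was recorded at 1, 3, 6 h. n = 3–5.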

The subject of assay [3] is Rattus norvegicus. Kind of assay: Inhibitory activity against AII-Induced Pressor response at 0.3 mg/Kg at 3 hour. Format: functional. In a few lines:
as §1

Assay [4] has as its system Rattus norvegicus. The experiment in a line: Inhibitory activity against AII-Induced Pressor response at 0.3 mg/Kg at 1 hr. Format: functional. In a few lines: as §1
Assay [5] relates to Rattus norvegicus. The experiment in a line: Inhibitory activity against AII-Induced Pressor response at 1 mg/Kg at 3 hour. Format: functional. In a few lines:
as §1

Assay [6] deals with Rattus norvegicus. The experiment in a line: Inhibitory activity against AII-Induced Pressor response at 1 mg/Kg at 1 hr. The class given is functional. In a few lines: as §1
The target in assay [7] is T1, Type-1 angiotensin II receptor (Bos taurus, UniProt P25104).
T1 sequence (P25104 whole entry): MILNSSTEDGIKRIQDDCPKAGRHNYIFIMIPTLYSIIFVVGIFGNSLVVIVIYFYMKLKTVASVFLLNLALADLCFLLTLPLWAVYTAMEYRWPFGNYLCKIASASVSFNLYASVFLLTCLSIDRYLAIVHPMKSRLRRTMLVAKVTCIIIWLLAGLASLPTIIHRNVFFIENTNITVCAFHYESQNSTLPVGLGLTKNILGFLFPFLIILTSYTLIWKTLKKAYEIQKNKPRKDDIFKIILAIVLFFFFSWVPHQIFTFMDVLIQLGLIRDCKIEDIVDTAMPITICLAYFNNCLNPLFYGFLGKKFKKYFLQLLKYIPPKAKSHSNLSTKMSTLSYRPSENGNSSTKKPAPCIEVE
The experiment in a line: In vitro for inhibition of [125I]-angiotensin II (0.1 nM) binding to angiotensin II receptor type 1 in membrane fractions of bovine adrenal cortex. Format: tissue-based.

In assay [8] the test system is Rattus norvegicus. The experiment in a line: Inhibitory activity against AII-Induced Pressor response at 1 mg/Kg at 6 hour. The class given is functional. In a few lines:
as §1

Assay [9] has as its system Rattus norvegicus. The experiment in a line: Inhibitory activity against AII-Induced Pressor response at 1 mg/kg at 1 hr. The class given is functional. In a few lines:
as §1

In assay [10] the test system is Rattus norvegicus. The experiment in a line: Inhibitory activity against AII-Induced Pressor response at 0.3 mg/Kg at 3 hr. The class given is functional. In a few lines:
as §1

Assay [11] deals with Rattus norvegicus. The experiment in a line: Inhibitory activity against AII-Induced Pressor response at 3 mg/Kg at 1 hr. Format: functional. In a few lines:
as §1

Assay [12] deals with Rattus norvegicus. The experiment in a line: Inhibitory activity against AII-Induced Pressor response at 1 mg/kg at 3 hour. To be noted: 1 mg/kg. The class given is functional. In a few lines: as §1
Assay [13] has as its system Rattus norvegicus. Kind of assay: Inhibitory activity against AII-Induced Pressor response at 1 mg/kg at 6 hour. Format: functional. In a few lines: as §1
Assay [14] has as its system Rattus norvegicus. The experiment in a line: Inhibitory activity against AII-Induced Pressor response at 0.1 mg/Kg at 6 hour. Format: functional. In a few lines: as §1
For assay [15], the system named is Rattus norvegicus. The experiment in a line: Inhibitory activity against AII-Induced Pressor response at 0.1 mg/Kg at 1 hr. Format: functional. In a few lines: as §1
For assay [16], the system named is Rattus norvegicus. The experiment in a line: Inhibitory activity against AII-Induced Pressor response at 0.03 mg/Kg at 3 hour. The class given is functional. In a few lines:
as §1

Assay [17] relates to Rattus norvegicus. The experiment in a line: Inhibitory activity against AII-Induced Pressor response at 0.1 mg/Kg at 3 hour. The class given is functional. In a few lines: as §1
The test system of assay [18] is Rattus norvegicus. The experiment in a line: Inhibitory activity against AII-Induced Pressor response at 0.03 mg/Kg at 6 hour. The class given is functional. In a few lines: as §1
In assay [19] the test system is Rattus norvegicus. The experiment in a line: Inhibitory activity against AII-Induced Pressor response at 0.03 mg/Kg at 1 hr. The class given is functional. In a few lines:
as §1

“And” between values parts separate entries of the source, which are not always exact repeats. Equal entries are not always repeated.

Usually inhibition in vivo stands for how much of the control response was suppressed. A lower inhibition in vivo goes with little suppression. In turn, `CCCc1nc(C(C)O)c(C(=O)O)n1Cc1ccc(-c2ccccc2-c2nn[nH]n2)cc1` (configuration not stated) gave an ID50 in [1] of 6.3 µg/kg. For the same compound, the inhibition in vivo at 0.3 mg/kg was 69% in [2], 78% in assay [3] and 80% in [4].
In general, IC50 refers to the concentration that gives 50% inhibition. Higher therefore signals weaker potency in that assay. `CCCc1nc(C(C)(C)O)c(C(=O)O)n1Cc1ccc(-c2ccccc2-c2nnn[nH]2)cc1` [OLMESARTAN] showed an ID50 in [1] of 7.9 µg/kg. Further, the inhibition in vivo at 0.3 mg/kg amounted to 78% in assay [2], 77% in assay [3] and 83% in [4]. The inhibition in vivo at 1 mg/kg in [5] was 98%; in assay [6] it was 98%; in assay [8] it was 93%. Further, the half-inhibitory concentration (IC50) in assay [7] was 8.1 nM.
The term Inhibition denotes the share of the control response that was lost under treatment. Read a low Inhibition as little suppression. Turning to `CCCc1nc(C(C)(C)O)c(C(=O)OCOC(=O)C(C)(C)C)n1Cc1ccc(-c2ccccc2C(=O)O)cc1`, the inhibition in vivo at 1 mg/kg in assay [9] was 52%; in [13] (Rattus norvegicus, 6 h, dose 1 mg/kg) it was 75%. In addition, the inhibition in vivo at 0.3 mg/kg in [10] was determined as 32%; in assay [4] it was 43%. The inhibition in vivo at 3 mg/kg in assay [11] worked out at 85%. For the same compound, the Inhibition in [12] was 61% and 85%; in [13] (dose 3 mg/kg, in the assay text read “3 mg/kg” for “1 mg/kg”), 87%.
Consider `CCCc1nc(C(C)(C)O)c(C(=O)OCOC(=O)C(C)(C)C)n1Cc1ccc(-c2ccccc2-c2nn[nH]n2)cc1`, for which the inhibition in vivo at 0.1 mg/kg in [14] was 70%; in [15] it was 75%; in [17], 84%. The values for the inhibition in vivo at 0.3 mg/kg in assay [2], in assay [3] and in assay [4] were 90%, 85% and 76%, respectively. Moreover, the figures for the inhibition in vivo at 0.03 mg/kg in [16], in [18] and in assay [19] were 41%, 43% and 29%, respectively.
For `CCCc1nc(CO)c(C(=O)O)n1Cc1ccc(-c2ccccc2-c2nn[nH]n2)cc1`, in assay [1], the ID50 is 6.2 µg/kg. Also, the inhibition in vivo at 0.3 mg/kg in assay [2] came to 65%; in assay [3] it was 75%; in assay [4] it was 76%.
